The values below come from ChEMBL document CHEMBL1154321, “Benzoxazole piperidines as selective and potent somatostatin receptor subtype 5 antagonists” (Bioorg Med Chem Lett, 2009).

Data set [1] deals with Somatostatin receptor type 3 (Homo sapiens, UniProt P32745). The data set can be described thus: Displacement of SST14 from human recombinant SST3 receptor. In outline: (§1)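 Membranes prepared by sonication from cells expressing the SST receptor subtype, incubated with radiolabeled 11-Tyr SST-14 tracer and test compound at varying concentrations; non-labeled SST-14 defined non-specific binding. Incubation stopped by glass-fiber filtration, bound radioactivity counted; IC50 for half-maximal binding inhibition estimated and Ki derived.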
Chain of Somatostatin receptor type 3 (P32745 whole entry): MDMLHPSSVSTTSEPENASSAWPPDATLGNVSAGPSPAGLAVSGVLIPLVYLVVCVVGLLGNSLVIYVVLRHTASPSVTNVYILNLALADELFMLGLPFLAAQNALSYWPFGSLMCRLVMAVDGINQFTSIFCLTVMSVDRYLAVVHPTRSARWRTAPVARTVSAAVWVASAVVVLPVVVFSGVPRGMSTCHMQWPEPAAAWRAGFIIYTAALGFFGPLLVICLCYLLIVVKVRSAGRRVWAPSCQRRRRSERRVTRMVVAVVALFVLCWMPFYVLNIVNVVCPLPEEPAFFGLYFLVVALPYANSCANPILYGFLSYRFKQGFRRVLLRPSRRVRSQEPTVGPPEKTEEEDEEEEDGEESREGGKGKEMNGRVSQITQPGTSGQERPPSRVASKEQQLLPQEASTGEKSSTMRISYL

A short description of data set [2]: Solubility in phosphate buffer at pH 6.5 by lyophilization solubility assay. It is filed as physicochemical. In outline:
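Lyophilized DMSO stock solutions redissolved in 50 mM phosphate buffer, pH 6.5; solubility read spectrophotometrically.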

In data set [3] the target is Somatostatin receptor type 4 (Homo sapiens, UniProt P31391). The experiment in a line: Displacement of SST14 from human recombinant SST4 receptor. The gist of the method:
as §1

Data set [4] in a line: Octanol-TAPSO partition coefficient, log D at pH 7.4 by spectrophotometry. It is filed as physicochemical. As to conditions: octanol/TAPSO buffer. In outline:
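Spectrophotometric log D in 1-octanol/50 mM TAPSO buffer, pH 7.4, containing 5% (v/v) DMSO.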

The nature of data set [5]: Clearance in Wistar rat administered as single dose. The class given is ADME, organism-based. The conditions noted are these: in vivo.
The target in data set [6] is T1, Somatostatin receptor type 5 (Homo sapiens, UniProt P35346). The experiment in a line: Antagonist activity at human SST5 receptor expressed in CHO cells assessed as inhibition of forskolin-induced cAMP release by TR-FRET assay. It is filed as functional, cell-based. The gist of the method:
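Transfected cells incubated with forskolin, 0.15 nM SST-14 and test compound at varying concentrations; cellular cAMP measured by FRET-based assay. IC50 taken as concentration half-maximally reversing the SST-14 effect, read from concentration-versus-cAMP curves.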
Background: In TR-FRET formats the signal depends on donor and acceptor labels being close together.

Data set [7] has as its target Voltage-gated inwardly rectifying potassium channel KCNH2 (Homo sapiens, UniProt Q12809). The experiment in a line: (§2) Inhibition of human ERG expressed in CHO cells by patch clamp technique. The class given is cell-based. (In general: The patch-clamp technique gives a direct electrical read-out from membranes.)
The nature of data set [8]: Terminal half-life in Wistar rat administered as single dose. The class given is ADME, organism-based. The conditions noted are these: in vivo, read-out: beta t1/2 (converted).
Data set [9] is described as follows: sPermeability by PAMPA. As to conditions: read-out: permeability. The class given is ADME. In outline: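 Parallel artificial membrane permeation; Pe categorized as low (<0.1), medium (0.1–1.0) or high (>1.0).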
The nature of data set [10]: Volume of distribution at steady state in Wistar rat administered as single dose. It is filed as ADME, organism-based. As to conditions: in vivo, read-out: Vdss.
Data set [11] concerns the target T1, Somatostatin receptor type 5. The data set can be described thus: Displacement of SST14 from human recombinant SST5 receptor expressed in CHO cells by radioligand binding assay. It is filed as cell-based. The gist of the method: as §1
Data set [12] addresses Somatostatin receptor type 2 (Homo sapiens, UniProt P30874). The data set can be described thus: Displacement of SST14 from human recombinant SST2 receptor. The gist of the method:
as §1

Data set [13] in a line: Oral bioavailability in Wistar rat administered as single dose. It is filed as ADME, organism-based. The conditions noted are these: in vivo.
For data set [14], the target named is Somatostatin receptor type 1 (Homo sapiens, UniProt P30872). The data set can be described thus: Displacement of SST14 from human recombinant SST1 receptor. In outline:
as §1

For another data set, the target named is hERG (KCNH2) (Homo sapiens, UniProt Q12809). The description is as §2. The class given is cell-based. The conditions noted are these: human, CHO cells expressing human ERG.
Chain of hERG (KCNH2) (Q12809 whole entry): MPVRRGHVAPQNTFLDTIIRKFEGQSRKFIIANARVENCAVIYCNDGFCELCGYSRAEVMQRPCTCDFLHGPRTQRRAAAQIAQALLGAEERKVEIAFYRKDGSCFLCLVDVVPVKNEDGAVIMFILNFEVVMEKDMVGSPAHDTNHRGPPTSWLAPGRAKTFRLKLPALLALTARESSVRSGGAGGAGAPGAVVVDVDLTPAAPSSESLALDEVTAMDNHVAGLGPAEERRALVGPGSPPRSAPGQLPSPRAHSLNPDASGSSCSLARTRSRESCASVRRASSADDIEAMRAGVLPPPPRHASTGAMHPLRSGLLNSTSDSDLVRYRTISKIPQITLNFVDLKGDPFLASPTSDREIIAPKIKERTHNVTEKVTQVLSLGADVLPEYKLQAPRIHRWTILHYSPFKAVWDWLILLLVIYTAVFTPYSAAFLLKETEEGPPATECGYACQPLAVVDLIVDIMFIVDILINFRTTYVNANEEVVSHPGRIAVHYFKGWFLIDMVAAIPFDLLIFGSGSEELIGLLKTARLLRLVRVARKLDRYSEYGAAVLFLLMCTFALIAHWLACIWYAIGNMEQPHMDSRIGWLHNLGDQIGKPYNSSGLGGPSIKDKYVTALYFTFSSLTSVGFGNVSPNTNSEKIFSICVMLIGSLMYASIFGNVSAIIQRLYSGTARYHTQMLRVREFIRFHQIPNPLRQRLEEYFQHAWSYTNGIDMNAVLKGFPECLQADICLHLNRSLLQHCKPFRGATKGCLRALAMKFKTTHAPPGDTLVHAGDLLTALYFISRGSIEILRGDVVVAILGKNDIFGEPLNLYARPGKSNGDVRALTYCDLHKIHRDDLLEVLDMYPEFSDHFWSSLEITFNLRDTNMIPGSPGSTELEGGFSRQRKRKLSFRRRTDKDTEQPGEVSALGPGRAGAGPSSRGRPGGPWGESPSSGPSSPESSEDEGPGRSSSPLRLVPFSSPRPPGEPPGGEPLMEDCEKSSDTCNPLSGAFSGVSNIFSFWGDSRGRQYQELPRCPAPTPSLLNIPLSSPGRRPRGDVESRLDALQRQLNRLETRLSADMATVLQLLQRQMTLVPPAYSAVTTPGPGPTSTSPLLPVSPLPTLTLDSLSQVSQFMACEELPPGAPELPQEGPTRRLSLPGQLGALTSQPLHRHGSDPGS
Another data set is filed under the species Homo sapiens. The data set can be described thus: Selectivity ratio of Ki for human histamine H1 receptor to Ki for human SST5 receptor.
Data set [15] has as its target 5-hydroxytryptamine receptor 2B (Homo sapiens, UniProt P41595). The data set can be described thus: Binding affinity to human 5HT2B receptor.
Data set [16] can be described thus: Dissociation constant, pKa by spectrophotometry. The class given is physicochemical.

The structures appear in SMILES notation. In brackets after ≈: the same amount, converted by molar mass.

Chain of Somatostatin receptor type 2 (P30874 whole entry): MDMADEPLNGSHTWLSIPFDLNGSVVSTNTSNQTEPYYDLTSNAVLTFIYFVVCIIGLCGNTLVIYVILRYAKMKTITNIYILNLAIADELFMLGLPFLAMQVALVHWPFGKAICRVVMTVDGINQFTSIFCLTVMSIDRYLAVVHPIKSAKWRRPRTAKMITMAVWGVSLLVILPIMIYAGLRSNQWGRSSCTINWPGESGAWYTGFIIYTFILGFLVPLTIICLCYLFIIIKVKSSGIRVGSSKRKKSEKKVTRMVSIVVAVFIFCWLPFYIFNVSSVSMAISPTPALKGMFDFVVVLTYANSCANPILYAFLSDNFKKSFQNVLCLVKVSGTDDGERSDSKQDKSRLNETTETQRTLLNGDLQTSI
T1 sequence (P35346 whole entry): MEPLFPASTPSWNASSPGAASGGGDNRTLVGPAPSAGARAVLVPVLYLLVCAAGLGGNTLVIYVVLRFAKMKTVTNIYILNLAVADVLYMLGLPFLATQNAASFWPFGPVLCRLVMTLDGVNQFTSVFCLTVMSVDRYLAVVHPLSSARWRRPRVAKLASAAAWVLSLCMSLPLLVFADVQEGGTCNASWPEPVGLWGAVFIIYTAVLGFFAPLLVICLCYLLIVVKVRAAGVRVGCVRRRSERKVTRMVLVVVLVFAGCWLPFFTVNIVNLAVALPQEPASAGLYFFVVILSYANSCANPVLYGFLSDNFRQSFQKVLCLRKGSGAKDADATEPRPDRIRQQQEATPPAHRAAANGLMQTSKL
Chain of Somatostatin receptor type 4 (P31391 whole entry): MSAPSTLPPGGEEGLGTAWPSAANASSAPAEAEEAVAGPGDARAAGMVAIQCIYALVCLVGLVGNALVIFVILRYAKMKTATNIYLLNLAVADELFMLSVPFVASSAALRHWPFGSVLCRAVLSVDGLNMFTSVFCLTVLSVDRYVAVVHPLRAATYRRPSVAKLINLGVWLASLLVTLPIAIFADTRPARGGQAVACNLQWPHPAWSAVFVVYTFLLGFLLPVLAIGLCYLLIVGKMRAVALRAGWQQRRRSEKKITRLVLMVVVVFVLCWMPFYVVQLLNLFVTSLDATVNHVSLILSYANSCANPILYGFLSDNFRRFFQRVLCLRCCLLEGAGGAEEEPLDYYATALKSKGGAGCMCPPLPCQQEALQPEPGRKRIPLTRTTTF
Chain of Somatostatin receptor type 1 (P30872 whole entry): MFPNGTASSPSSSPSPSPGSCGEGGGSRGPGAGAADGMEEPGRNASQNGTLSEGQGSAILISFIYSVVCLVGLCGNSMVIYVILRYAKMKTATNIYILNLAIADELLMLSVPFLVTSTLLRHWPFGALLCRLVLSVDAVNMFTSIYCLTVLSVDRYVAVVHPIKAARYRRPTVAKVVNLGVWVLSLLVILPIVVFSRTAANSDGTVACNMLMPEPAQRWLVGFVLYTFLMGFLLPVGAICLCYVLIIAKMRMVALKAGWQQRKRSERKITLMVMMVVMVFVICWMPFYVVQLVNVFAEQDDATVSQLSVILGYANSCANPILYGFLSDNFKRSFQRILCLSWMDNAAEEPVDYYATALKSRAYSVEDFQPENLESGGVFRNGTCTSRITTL
Chain of 5-hydroxytryptamine receptor 2B (P41595 whole entry): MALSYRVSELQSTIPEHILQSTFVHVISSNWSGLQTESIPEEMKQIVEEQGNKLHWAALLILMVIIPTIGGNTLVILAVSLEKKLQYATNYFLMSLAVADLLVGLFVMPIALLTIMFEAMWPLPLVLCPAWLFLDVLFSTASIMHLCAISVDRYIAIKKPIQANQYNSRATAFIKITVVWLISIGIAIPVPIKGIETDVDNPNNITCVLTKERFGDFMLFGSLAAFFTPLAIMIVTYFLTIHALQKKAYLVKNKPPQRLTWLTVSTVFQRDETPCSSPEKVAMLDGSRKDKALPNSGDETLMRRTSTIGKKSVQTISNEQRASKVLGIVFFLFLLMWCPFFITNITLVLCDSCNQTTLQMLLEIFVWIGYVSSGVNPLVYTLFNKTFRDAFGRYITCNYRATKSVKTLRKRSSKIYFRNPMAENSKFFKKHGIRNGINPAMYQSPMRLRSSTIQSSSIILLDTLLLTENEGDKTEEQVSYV
Chain of Voltage-gated inwardly rectifying potassium channel KCNH2 (Q12809 whole entry): as the sequence (Q12809 whole entry) above

In the case of `CCOc1cc(CN2CCC(Nc3nc4ccc(C(=O)O)cc4o3)CC2)ccc1Cl`, the Ki in data set [1] is > 10 µM; in data set [3], > 10 µM; in [11] it was 0.023 µM; in data set [12], > 10 µM; in data set [14] it was > 10 µM. The molecule also registered a solubility in data set [2] of 7 µg/mL (≈ 16.3 µM). Moreover, in [4], the logD worked out at 1.39. Further, in data set [5], the clearance is 27 mL/min/kg. Also, the IC50 is 0.098 µM in data set [6] and > 10 µM in data set [7]. Further, the half-life in [8] was 3.1 h. Besides, the Papp in [9] stood at 3.6 ×10⁻⁶ cm/s. Moreover, the Vd in data set [10] was determined as 4.3 L/kg. This molecule also returned a bioavailability in [13] of 57%.

Turning to `CCOc1cc(CN2CCC(Nc3nc4ccccc4o3)CC2)ccc1OC`, the Ki was > 10 µM in data set [1], > 10 µM in data set [3], 0.041 µM in data set [15] and > 10 µM in data set [12]. In [5], this molecule gave a clearance of 84 mL/min/kg. For the same molecule, the IC50 against hERG (KCNH2) was < 0.1 µM. Moreover, the half-life in data set [8] was 0.7 h. The Ratio Ki in the data set listed under Homo sapiens was found to be 5.2. The Vd in data set [10] was 4.1 L/kg. In addition, in data set [13], the bioavailability was determined as 6%. Also, the pKa in data set [16] was determined as 8.3.

As to `CCOc1cc(CN2CCC(Nc3nc4ccc(C(=O)O)cc4o3)CC2)cc(OCC)c1F`, the Ki in data set [1] is > 10 µM; in data set [3], > 10 µM; in [11], 0.018 µM; in data set [12], > 10 µM; in data set [14], > 10 µM. In [2], this molecule came in with a solubility of 6 µg/mL (≈ 13.1 µM). In addition, the log distribution coefficient (logD) in [4] worked out at 1.33. In addition, in [5], the clearance worked out at 20 mL/min/kg. Further, the IC50 in [6] was 0.072 µM. Also, in data set [8], the half-life was 2.4 h. In addition, in [9], the Papp is 2.89 ×10⁻⁶ cm/s. In addition, the Vd in data set [10] stood at 1.5 L/kg. The molecule also returned a bioavailability in data set [13] of 39%.

What is called Ki is a dissociation constant, usually derived from enzyme kinetics or from competition with a known ligand. Broadly, the solubility is the dissolved amount per volume that the medium holds. Read a high solubility as a readily soluble substance. The term logD denotes the decadic logarithm of the distribution of all forms, ionised or not, between an organic phase and buffer at a given pH. Read a low logD as a more hydrophilic compound. For orientation: clearance means the rate of elimination divided by the concentration. High values mean efficient removal, low ones inefficient removal. The term IC50 denotes the midpoint of a concentration-inhibition curve. A word on the bioavailability: it is the share of a dose that reaches the circulation, judged against a reference dose that is usually intravenous. A word on the pKa: it is the negative logarithm of the acid dissociation constant.
